Assay results reported in ChEMBL document CHEMBL3045743, “Synthesis and herbicidal activity of isoindoline-1,3-dione substituted benzoxazinone derivatives containing a carboxylic ester group” (J Agric Food Chem, 2009).

Key:
Triticum aestivum [1] = experiment: Phytotoxicity against Triticum aestivum (wheat) assessed as growth inhibition at 7.5 to 60 g.a.i/ha post-emergent application measured after 15 days by greenhouse crop selectivity assay; format: organism-based; conditions: in vivo, other, 360 h
Procedure, shortened: (§1)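 Postemergence crop selectivity test on pot-grown plants in a greenhouse, in clay soil (pH 6.5, 1.7% organic matter, CEC 12.9 cmol/kg). Stock was diluted with water and sprayed at 60, 30, 15 or 7.5 g a.i./ha, in triplicate. Growth inhibition was rated visually against untreated controls after 15 days and given as the triplicate mean percentage.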

Echinochloa crus-galli [2] = experiment: Post-emergence herbicidal activity against Echinochloa crus-galli (barnyard grass) assessed as growth inhibition at 37.5 g.a.i./ha applied at one-leaf stage measured after 15 days; format: functional; conditions: 360 h, read-out: GI
Procedure, shortened: (§2)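 Pot-grown weeds sown 5 mm deep in greenhouse clay soil (pH 6.5, 1.7% organic matter, CEC 12.9 cmol/kg) at 22-25 °C. Stock diluted with water and sprayed post-emergence: dicots at 2-leaf stage, monocots at 1-leaf stage. Untreated and DMF solvent controls were included. % growth inhibition was scored visually versus untreated controls after 15 days. Triplicates averaged.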

Setaria viridis [3] = experiment: Pre-emergence herbicidal activity against Setaria viridis (green foxtail) assessed as growth inhibition at 15 g.a.i./ha applied 24 hr after seeds were sown measured after 15 days; format: functional; conditions: read-out: GI
Procedure, shortened: (§3)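 Weeds sown 5 mm deep in pots of greenhouse clay soil (pH 6.5, 37.5% clay, CEC 12.9 cmol/kg) and grown at 22-25 °C. Water-diluted formulation was applied pre-emergence 24 h after sowing. Untreated and DMF solvent controls were included. Growth inhibition was visually rated in % against untreated controls after 15 days, as the mean of triplicates.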

Setaria viridis [4] = experiment: Post-emergence herbicidal activity against Setaria viridis (green foxtail) assessed as growth inhibition at 37.5 g.a.i./ha applied at one-leaf stage measured after 15 days; format: functional; conditions: 360 h, read-out: GI; procedure, shortened: as §2
Digitaria sanguinalis [5] = experiment: Pre-emergence herbicidal activity against Digitaria sanguinalis (hairy crabgrass) assessed as growth inhibition at 37.5 g.a.i./ha applied 24 hr after seeds were sown measured after 15 days; format: functional; conditions: read-out: GI; procedure, shortened: as §3
Echinochloa crus-galli [6] = experiment: Post-emergence herbicidal activity against Echinochloa crus-galli (barnyard grass) assessed as growth inhibition at 7.5 g.a.i./ha applied at one-leaf stage measured after 15 days; format: functional; conditions: 360 h, read-out: GI; procedure, shortened: as §2
Gossypium [7] = experiment: Phytotoxicity against Gossypium (cotton) assessed as growth inhibition at 7.5 to 60 g.a.i/ha post-emergent application measured after 15 days by greenhouse crop selectivity assay; format: organism-based; conditions: in vivo, other, 360 h; procedure, shortened: as §1
Chenopodium album [8] = experiment: Post-emergence herbicidal activity against Chenopodium album assessed as growth inhibition at 75 g.a.i./ha applied at two-leaf stage measured after 15 days; format: functional; conditions: 360 h, read-out: GI; procedure, shortened: as §2
Echinochloa crus-galli [9] = experiment: Pre-emergence herbicidal activity against Echinochloa crus-galli (barnyard grass) assessed as growth inhibition at 7.5 g.a.i./ha applied 24 hr after seeds were sown measured after 15 days; format: functional; conditions: read-out: GI; procedure, shortened: as §3
Chenopodium album [10] = experiment: Pre-emergence herbicidal activity against Chenopodium album assessed as growth inhibition at 15 g.a.i./ha applied 24 hr after seeds were sown measured after 15 days; format: functional; conditions: read-out: GI; procedure, shortened: as §3
[11] = Phytotoxicity against Triticum aestivum (wheat) assessed as growth inhibition at 300 g.a.i/ha pre-emergent application measured after 15 days by greenhouse crop selectivity assay; format: organism-based; conditions: in vivo, read-out: GI
Procedure, shortened: (§4)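 Pre-emergence greenhouse crop selectivity test on pot-grown plants in clay soil (pH 6.5, 1.7% organic matter, 37.5% clay, CEC 12.9 cmol/kg). Stock solutions were diluted with water and applied at 300, 150, 75 or 37.5 g a.i./ha, in triplicate. After 15 days, phytotoxicity was scored visually against untreated controls as % crop growth inhibition, averaged over the triplicates.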

Gossypium [12] = experiment: Phytotoxicity against Gossypium (cotton) assessed as growth inhibition at 75 g.a.i/ha pre-emergent application measured after 15 days by greenhouse crop selectivity assay; format: organism-based; conditions: in vivo, other, 360 h; procedure, shortened: as §4
Gossypium [13] = experiment: Phytotoxicity against Gossypium (cotton) assessed as growth inhibition at 37.5 g.a.i/ha pre-emergent application measured after 15 days by greenhouse crop selectivity assay; format: organism-based; conditions: in vivo, other, 360 h; procedure, shortened: as §4
Abutilon theophrasti [14] = experiment: Pre-emergence herbicidal activity against Abutilon theophrasti (velvetleaf) assessed as growth inhibition at 75 g.a.i./ha applied 24 hr after seeds were sown measured after 15 days; format: functional; conditions: read-out: GI; procedure, shortened: as §3
Chenopodium album [15] = experiment: Post-emergence herbicidal activity against Chenopodium album assessed as growth inhibition at 15 g.a.i./ha applied at two-leaf stage measured after 15 days; format: functional; conditions: 360 h, read-out: GI; procedure, shortened: as §2
Arachis hypogaea = experiment: Phytotoxicity against Arachis hypogaea (peanut) assessed as growth inhibition at 75 g.a.i/ha pre-emergent application measured after 15 days by greenhouse crop selectivity assay; format: organism-based; conditions: in vivo, other, 360 h; procedure, shortened: as §4
Digitaria sanguinalis [16] = experiment: Pre-emergence herbicidal activity against Digitaria sanguinalis (hairy crabgrass) assessed as growth inhibition at 15 g.a.i./ha applied 24 hr after seeds were sown measured after 15 days; format: functional; conditions: read-out: GI; procedure, shortened: as §3
Digitaria sanguinalis [17] = experiment: Pre-emergence herbicidal activity against Digitaria sanguinalis (hairy crabgrass) assessed as growth inhibition at 7.5 g.a.i./ha applied 24 hr after seeds were sown measured after 15 days; format: functional; conditions: read-out: GI; procedure, shortened: as §3
Amaranthus = experiment: Pre-emergence herbicidal activity against Amaranthus ascendens assessed as growth inhibition at 75 g.a.i./ha applied 24 hr after seeds were sown measured after 15 days; format: functional; conditions: read-out: GI; procedure, shortened: as §3
Abutilon theophrasti [18] = experiment: Post-emergence herbicidal activity against Abutilon theophrasti (velvetleaf) assessed as growth inhibition at 37.5 g.a.i./ha applied at two-leaf stage measured after 15 days; format: functional; conditions: 360 h, read-out: GI; procedure, shortened: as §2
Amaranthus spinosus = experiment: Post-emergence herbicidal activity against Amaranthus spinosus assessed as growth inhibition at 15 g.a.i./ha applied at two-leaf stage measured after 15 days; format: functional; conditions: 360 h, read-out: GI; procedure, shortened: as §2
Setaria viridis [19] = experiment: Pre-emergence herbicidal activity against Setaria viridis (green foxtail) assessed as growth inhibition at 7.5 g.a.i./ha applied 24 hr after seeds were sown measured after 15 days; format: functional; conditions: read-out: GI
Procedure, shortened: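 Secondary pre-emergence test run at 7.5, 15 and 37.5 g a.i./ha on pot-grown weeds in a greenhouse at 22-25 °C. Seeds sown 5 mm deep in clay soil (pH 6.5, 1.7% organic matter, CEC 12.9 cmol/kg). Stock diluted with water and applied 24 h after sowing. Done in triplicate; visual % growth inhibition vs untreated after 15 days, averaged.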

Abutilon theophrasti [20] = experiment: Pre-emergence herbicidal activity against Abutilon theophrasti (velvetleaf) assessed as growth inhibition at 15 g.a.i./ha applied 24 hr after seeds were sown measured after 15 days; format: functional; conditions: read-out: GI; procedure, shortened: as §3
Zea mays = experiment: Phytotoxicity against Zea mays (maize) assessed as growth inhibition at 7.5 to 60 g.a.i/ha post-emergent application measured after 15 days by greenhouse crop selectivity assay; format: organism-based; conditions: in vivo, other, 360 h; procedure, shortened: as §1
Triticum aestivum [21] = experiment: Phytotoxicity against Triticum aestivum (wheat) assessed as growth inhibition at 37.5 g.a.i/ha pre-emergent application measured after 15 days by greenhouse crop selectivity assay; format: organism-based; conditions: in vivo, other, 360 h; procedure, shortened: as §4
Chenopodium album [22] = experiment: Pre-emergence herbicidal activity against Chenopodium album assessed as growth inhibition at 75 g.a.i./ha applied 24 hr after seeds were sown measured after 15 days; format: functional; conditions: read-out: GI; procedure, shortened: as §3
[23] = Phytotoxicity against Triticum aestivum (wheat) assessed as growth inhibition at 150 g.a.i/ha pre-emergent application measured after 15 days by greenhouse crop selectivity assay; format: organism-based; conditions: in vivo, 150 g.a.i/ha, read-out: GI; procedure, shortened: as §4
[24] = Phytotoxicity against Oryza sativa (rice) assessed as growth inhibition at 37.5 g.a.i/ha pre-emergent application measured after 15 days by greenhouse crop selectivity assay; format: organism-based, L.; conditions: in vivo, 37.5 g.a.i/ha, read-out: GI; procedure, shortened: as §4

| Compound | Activity (Triticum aestivum [1]) | inhibition of growth at 37.5 g/ha (Echinochloa crus-galli [2]) [%] | inhibition of growth at 15 g/ha (Setaria viridis [3]) [%] | inhibition of growth at 37.5 g/ha (Setaria viridis [4]) [%] | inhibition of growth at 37.5 g/ha (Digitaria sanguinalis [5]) [%] | inhibition of growth at 7.5 g/ha (Echinochloa crus-galli [6]) [%] | Activity (Gossypium [7]) | inhibition of growth at 75 g/ha (Chenopodium album [8]) [%] | inhibition of growth at 7.5 g/ha (Echinochloa crus-galli [9]) [%] | inhibition of growth at 15 g/ha (Chenopodium album [10]) [%] | inhibition at 360 h [11] [%] | growth inhibition (GI) (Gossypium [12]) | growth inhibition (GI) (Gossypium [13]) | inhibition of growth at 75 g/ha (Abutilon theophrasti [14]) [%] | inhibition of growth at 15 g/ha (Chenopodium album [15]) [%] | growth inhibition (GI) (Arachis hypogaea) | inhibition of growth at 15 g/ha (Digitaria sanguinalis [16]) [%] | inhibition of growth at 7.5 g/ha (Digitaria sanguinalis [17]) [%] | inhibition of growth at 75 g/ha (Amaranthus) [%] | inhibition of growth at 37.5 g/ha (Abutilon theophrasti [18]) [%] | further results |
| --- | --- | --- | --- | --- | --- | --- | --- | --- | --- | --- | --- | --- | --- | --- | --- | --- | --- | --- | --- | --- | --- |
| CCOC(=O)C(CC)N1C(=O)C(C)Oc2cc(F)c(N3C(=O)C4=C(CCCC4)C3=O)cc21 (centres undefined) | Toxic | 50 | 0 | 70 | 0 | 0 | Toxic | > 80 | 0 | 100 | > 10 | Not Active | Not Active | > 80 | 100 | Not Active | 0 | 0 | > 80 | 100 | inhibition of growth at 15 g/ha (Amaranthus spinosus): 100%; inhibition of growth at 7.5 g/ha (Setaria viridis [19]): 0%; inhibition of growth at 15 g/ha (Abutilon theophrasti [20]): 40%; Activity (Zea mays): Toxic; growth inhibition (GI) (Triticum aestivum [21]): Not Active; inhibition of growth at 75 g/ha (Chenopodium album [22]): > 80% |
| CCOC(=O)C(C)N1C(=O)C(C)Oc2cc(F)c(N3C(=O)C4=C(CCCC4)C3=O)cc21 (centres undefined) | Toxic | 50 | 40 | 50 | 80 | 10 | Toxic | > 80 | 0 | 100 | > 10 | Not Active | Not Active | > 80 | 100 | Not Active | 40 | 0 | > 80 | 100 | inhibition at 360 h [23]: > 10%; inhibition at 360 h [24]: > 10%; inhibition of growth at 15 g/ha (Amaranthus spinosus): 100%; inhibition of growth at 7.5 g/ha (Setaria viridis [19]): 0%; inhibition of growth at 15 g/ha (Abutilon theophrasti [20]): 0%; Activity (Zea mays): Toxic; growth inhibition (GI) (Triticum aestivum [21]): Not Active; inhibition of growth at 75 g/ha (Chenopodium album [22]): > 80% |
| COC(=O)C(C)N1C(=O)C(C)Oc2cc(F)c(N3C(=O)C4=C(CCCC4)C3=O)cc21 (centres undefined) | Toxic | 50 | 10 | 80 | 50 | 10 | Toxic | > 80 | 0 | 100 | > 10 | Not Active | Not Active | > 80 | 100 | Not Active | 10 | 0 | > 80 | 100 | inhibition at 360 h [23]: > 10%; inhibition at 360 h [24]: > 10%; inhibition of growth at 15 g/ha (Amaranthus spinosus): 100%; inhibition of growth at 7.5 g/ha (Setaria viridis [19]): 0%; inhibition of growth at 15 g/ha (Abutilon theophrasti [20]): 60%; Activity (Zea mays): Toxic; growth inhibition (GI) (Triticum aestivum [21]): Not Active; inhibition of growth at 75 g/ha (Chenopodium album [22]): > 80% |
| C#CCN1C(=O)COc2cc(F)c(N3C(=O)C4=C(CCCC4)C3=O)cc21 [FLUMIOXAZIN] | Toxic | 80 | 50 | 95 | 80 | 50 | Toxic | > 80 | 0 | 100 | > 10 | Not Active | Not Active | > 80 | 100 | Not Active | 50 | 0 | > 80 | 100 | inhibition at 360 h [23]: > 10%; inhibition at 360 h [24]: > 10%; inhibition of growth at 15 g/ha (Amaranthus spinosus): 100%; inhibition of growth at 7.5 g/ha (Setaria viridis [19]): 0%; inhibition of growth at 15 g/ha (Abutilon theophrasti [20]): 80%; Activity (Zea mays): Toxic; inhibition of growth at 75 g/ha (Chenopodium album [22]): > 80% |
